MT stabilize HCS – microtubule stabilizers in HeLa cells. HeLa tubulin immunostaining HCS, 24 h; share of cells brighter than vehicle mean+2SD. % tubulin-high responders, % at 10 µM. hit rate 0.83% among 200,000. AID 2205;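 active = plate Z-score above 3 for both tubulin-high and condensed-nucleus cell shares, with cell loss under 80%, at 10 µM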;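 also: anti alpha tubulin signal scored within the nucleus-defined area of each cell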
b-catenin transl – beta-catenin nuclear translocation modulation | hit rate 0.3% among 190,000 | HeLa beta-catenin nuclear translocation, immunofluorescence imaging | nuclear translocation activity, % at 5 µM;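 active = nuclear translocation activity above 50% at 5 µM, with a well cell count of 50 or more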;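 also: per-cell ratio of nuclear to cytoplasmic median beta-catenin stain intensity; plate controls were DMSO negative control for no effect and GSK-3 inhibitor IX positive control for full effect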
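Signal – beta-catenin immunofluorescence imaging with DAPI · Test system – human HeLa cell line · Dosing – 5 µM primary single dose, 0.1% DMSO, 0.02–20 µM confirmation series · Measure – % activation, nuclear-to-cytoplasmic median beta-catenin signal ratio per cell · Incubation – 24 h compound exposure at 37°C, 5% CO2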
ROMK primary – human ROMK K+ channel modulation, primary screen. hit rate 2% among 130,000. Tet-inducible ROMK, thallium flux fluorescence; actives lie on both sides. P48048. B-score at 10 µM. AID 1918;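 active = signal ratio slope over the read window, or its plate-corrected B-score, at least 3 SD from the plate mean, either direction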;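 also: B-score of the F/F0 ratio slope over 7 to 12 s after thallium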
Target sequence (P48048 whole entry, looked up): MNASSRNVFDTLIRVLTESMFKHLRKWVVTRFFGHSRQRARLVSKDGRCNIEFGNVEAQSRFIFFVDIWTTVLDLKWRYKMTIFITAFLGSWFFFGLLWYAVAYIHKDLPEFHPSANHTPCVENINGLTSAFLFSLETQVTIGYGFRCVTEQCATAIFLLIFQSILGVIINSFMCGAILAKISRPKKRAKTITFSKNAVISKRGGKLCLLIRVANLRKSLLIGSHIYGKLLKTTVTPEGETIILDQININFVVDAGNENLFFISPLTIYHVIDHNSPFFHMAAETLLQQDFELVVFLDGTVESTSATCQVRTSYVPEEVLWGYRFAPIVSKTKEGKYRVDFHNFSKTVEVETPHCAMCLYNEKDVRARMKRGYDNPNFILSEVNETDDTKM
Numbers without * were called inactive; . = not tested or not shown. Sampled rows, rich in hits. Any-hit rate of the full collection: about 1.9%.

SMILES	MT stabilize HCS	b-catenin transl	ROMK primary
COC(=O)C1=NN(C(=O)c2cccc(Cl)c2)C(O)(C(C)(C)C)C1 (centres undefined)	3	-1	2.6*
O=C1N/C(=C\c2ccccc2)c2ccccc21	20*	1	.
COC(=O)C(=C/C(C)=C/c1cccnc1)C(=O)OC	3	1	-1.5
Cc1c(CCOC(=O)c2ccccc2)sc[n+]1Cc1ccccc1	5	0	-0.11
Cc1cccc(C(=O)NC(=S)N2CCc3ccccc3C2)c1	3	-3	9.1*
CCCCCc1ccc(C(=O)CCCC)c(=S)[nH]1	4	0	3.8*
CCOc1ccc(NS(=O)(=O)c2ccc(OCC)c3ncccc23)cc1	44*	-1	.
CCCCOc1ccc(CN(C)c2ncnc(N)n2)cc1	23*	27	0.77
Cc1csc(SCC(=O)NC(C)c2ccc(F)cc2)n1 (centres undefined)	4	6	0.26
O=c1[nH]cc(NCCNc2ncc(C(F)(F)F)cc2Cl)c(=O)[nH]1	4	0	0.67
CC(C)c1c(Cl)c(O)c(-c2ccccc2)c(=O)n1-c1ccc(F)cc1	1	.	-0.032
O=S(=O)(Cc1ccc(Cl)cc1)Nc1ccc2c(c1)OCO2	3	-2	-1.8*
O=C(Nc1cccnc1)c1cc(-c2ccco2)on1	2	-2	0.29
Cc1ccc(NC(=O)Cn2cccc2)cc1	3	-1	.
CCC(C)/C(C)=N/NC(=O)c1ccc(CSc2nc3ccccc3s2)cc1 (centres undefined)	2	.	.
Cc1nc(NC(=O)c2ccc(Cl)cc2)sc1Cc1ccc2c(c1)OCO2	13*	.	.
COc1ccc(C(=O)c2ccc([N+](=O)[O-])cc2Cl)cc1	2	-1	-1.3
Cc1ccccc1NC(=S)NC(=O)CCc1ccccc1	0	0	.
COc1cc(/C=C(\C#N)C(=O)NCCc2ccccc2)cc(OC)c1O	2	0	-2.7
O=C(CNc1n[nH]c(=O)[nH]c1=O)N/N=C/C1CC=CCC1 (centres undefined)	.	0	.
Cc1cc(C)cc(NC(N)=S)c1	5	-2	0.89
CSc1nnc(-c2sc3cc(C(F)(F)F)cnc3c2-c2ccccc2)n1C	40*	.	-0.16
CC1=NN(c2ccccc2)C(=O)/C1=C\c1c(C)[nH]n(-c2ccccc2)c1=O	3	-2	-3.6*
CN1C(=O)S/C(=C/c2ccccc2OCc2ccc(C(=O)O)cc2)C1=O	5	1	-2.7*
COc1ccccc1N1CCN(c2nnc(-c3ccc(F)cc3)c3ccccc23)CC1	3	0	.
SMILES	MT stabilize HCS	b-catenin transl	ROMK primary
CCOC(=O)C(CC)(CC)/C(C)=N/NC(=O)CC#N	3	.	.
Cc1cc(C)n(-c2ccc(C(=O)Nc3cccc(S(=O)(=O)N4CCCC4)c3)cc2)n1	6	-3	-0.18
COc1ccc(S(=O)(=O)Nc2cc3c4c(oc3c3ccccc23)CCCC4=O)cc1	25*	-1	1.2
N=C1CCCN1CC(=O)c1ccc(Br)cc1	3	-1	.
COC(=O)N/N=C\c1ccc(-c2cc(Cl)c(Cl)cc2Cl)o1	4	-1	-0.99
COc1ccc(S(N)(=O)=O)cc1C(=O)N1CCCC1	3	0	-0.0033
COc1cc(S(=O)(=O)Nc2cc(C)cc(C)c2)ccc1F	12*	.	-0.34
CCCCSc1nnc(-c2ccccc2)c2ccccc12	4	1	.
O=C(COC(=O)c1ccc(Cl)cc1O)NCCN1C(=O)CSC1=O	.	0	.
O=C(COC(=O)c1ccc(NS(=O)(=O)c2ccc(F)c(F)c2)cc1)NCC1CCCO1 (centres undefined)	2	-1	1
Cc1ccc(C(=O)c2cc([N+](=O)[O-])ccc2N2CCN(C)CC2)cc1	41*	71*	.
O=C(COc1ccccc1-c1ccccc1)N/N=C/c1ccc2ccccc2c1	5	131*	.
COc1ccc(NC(=O)/C(C#N)=C/C=C/c2ccco2)cc1	24*	43	.
O=c1c2ccc(Cl)cc2nc(-c2cccc(C(F)(F)F)c2)n1O	1	4	1.6
CCOC(=O)C(Cc1ccccc1)c1ccnc2nc(N)nn12 (centres undefined)	2	-4	-1.9
C=CCNC(=O)C(=O)NCCOc1ccccc1Cl	23*	3	.
COc1ccc(O[C@H]2C=C[C@@H](c3ccccc3)O[C@@H]2COC(=O)CC/C(C)=N/OC[C@@H](O)[C@H]2O[C@@H]3OC(C)(C)O[C@@H]3[C@H]2O)cc1	5	.	-2
COc1ccc([N+](=O)[O-])cc1N(CC(=O)NC(C(C)C)C(C)C)S(C)(=O)=O	4	-1	-0.29
COc1ccc(S(=O)(=O)NCc2ccccn2)cc1Cl	4	.	.
COc1ccc(NC(=O)c2cc(S(=O)(=O)N3CCCC3)oc2C)cc1	.	-1	-0.45
COc1cc(CNc2ncnc3c2[nH]c2ccc(C)cc23)cc(OC)c1	.	-1	0.035
CCc1ccccc1NC(=O)C1CCN(C(=O)c2ccc([N+](=O)[O-])cc2)CC1	2	0	-0.69
C=CCOc1ccc(C2C(C#N)=C(N)N(Nc3ccccc3)C3=C2C(=O)CCC3)cc1OC (centres undefined)	40*	0	-0.33
COc1cc(/C=C(\C#N)c2nc3ccccc3[nH]2)cc(Br)c1OCc1ccccc1	8	2	.
O=C1CC(c2ccc(F)cc2)CC2=C1C=Nc1ccccc1N2 (centres undefined)	2	0	-0.41
SMILES	MT stabilize HCS	b-catenin transl	ROMK primary
O=C(CSc1nc(-c2ccccc2)c(-c2ccccc2)[nH]1)NCCN1C(=O)CSC1=O	19*	7	.
Cc1ccc(C(=O)N2CCC3(CC2)Oc2ccc(Cl)cc2C(=O)C32CC(c3cccnc3)=NO2)s1 (centres undefined)	.	0	.
Cn1c(=O)c(NCCO)c2c3c(cccc31)C(=O)c1ccccc1-2	1	.	.
O=C(CSc1c2c(nc3cc(Cl)ccc13)CCCC2)NCCN1CCOCC1	2	10	-0.27
CCCCOc1ccc(NC(=O)C2CC=CCC2C(=O)O)cc1 (centres undefined)	3	-3	0.51
CCC(=O)N1c2ccc(S(=O)(=O)CCC(=O)Nc3nccs3)cc2CC1C (centres undefined)	6	-1	5.6*
COc1ccccc1CNc1ncnc2nc[nH]c12	2	-2	.
Cc1ccc(S(=O)(=O)Nc2ccc(O)c3ncccc23)cc1	10	58*	0.58
Cc1cc(N2CCN(C)CC2)ccc1NC(=O)c1c2c(nc3ccccc13)CCN(Cc1ccccc1)C2	3	-3	-1.1
CCC1(CC)NC(=O)N(CC(=O)N2N=C(c3ccc(Cl)cc3)CC2c2ccco2)C1=O (centres undefined)	2	-3	0.13
COC(=O)c1cn(C(=O)c2ccc(C)cc2C)c2ccccc12	15*	-2	0.62
Cc1cc(Oc2ccc(=O)[nH]n2)nc(Cl)n1	.	-2	.
COc1ccc(/C=N/NC(=O)CC(=O)NC2CCCCC2)cc1	2	1	.
COc1cc(C2=NOC(C(=O)NCc3ccc(F)cc3)C2)cc(OC)c1OC (centres undefined)	24*	73*	.
O=C(NC1CCCCC1)C(c1ccc(O)c(O)c1)N(C(=O)Cn1nnc2ccccc21)c1cccc(O)c1 (centres undefined)	1	2	0.61
N=c1n(Cc2ccccc2)c2ccccc2n1CC(O)COc1ccccc1 (centres undefined)	3	-5	.
C(#Cc1ccccc1)C[N+]1(CC#Cc2ccccc2)CCCCC1	2	0	-0.76
CC(C)(C)NC(=O)c1ccc2c(c1)N(CC(=O)N1CCN(c3ccc(F)cc3)CC1)C(=O)C(C)(C)O2	4	0	-0.28
CCOC(=O)c1ccc(Oc2cc(C)nc(Cl)n2)cc1	.	-1	.
C#CCNC(=O)C1=C[C@H](c2ccc3c(c2)OCO3)[C@@H](CCCO)[C@H](OCC)O1	4	-3	.
Cc1ccnc(N2CCN(C(=O)CSc3nc4ccccc4nc3N3CCC(C)CC3)CC2)c1	1	0	.

Source: PubChem BioAssay (several laboratories)
